From ChEMBL document CHEMBL1125219, “A selective, reversible, competitive inhibitor of monoamine oxidase A containing no nitrogen, with negligible potentiation of tyramine-induced blood pressure rise” (J Med Chem, 1991) come the findings set out here.

Data set [1] deals with T1, Amine oxidase [flavin-containing] A (Rattus norvegicus, UniProt P21396).
T1 sequence (P21396 whole entry): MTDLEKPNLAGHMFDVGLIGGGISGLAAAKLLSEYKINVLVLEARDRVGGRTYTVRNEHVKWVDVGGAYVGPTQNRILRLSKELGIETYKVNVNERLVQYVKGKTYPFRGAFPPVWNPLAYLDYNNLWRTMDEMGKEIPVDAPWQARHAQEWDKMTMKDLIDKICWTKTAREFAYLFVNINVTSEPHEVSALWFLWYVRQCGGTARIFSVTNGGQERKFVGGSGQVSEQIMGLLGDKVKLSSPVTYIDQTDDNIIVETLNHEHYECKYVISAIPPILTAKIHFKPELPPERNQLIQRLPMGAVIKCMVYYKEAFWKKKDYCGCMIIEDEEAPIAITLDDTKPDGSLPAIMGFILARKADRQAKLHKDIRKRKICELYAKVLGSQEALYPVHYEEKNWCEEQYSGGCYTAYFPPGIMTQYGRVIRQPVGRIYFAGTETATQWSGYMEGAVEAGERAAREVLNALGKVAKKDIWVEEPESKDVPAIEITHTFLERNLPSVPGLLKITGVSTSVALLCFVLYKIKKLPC
Briefly: In vitro binding affinity towards Monoamine Oxidase A in rat.

The target in data set [2] is T1, Amine oxidase [flavin-containing] A. Briefly: The compound was tested in vitro for inhibition of Monoamine Oxidase A from rat brain. The procedure, abridged: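 Double-label radiometric assay on washed rat brain mitochondria with the test agent in vitro. Substrates were at about twice Km, and each activity was independent of the other.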
For data set [3] the target is unchanged. Description: The compound was tested ex vivo for inhibition of Monoamine Oxidase A in rat brain. It is filed as functional, tissue-based.
Data set [4] addresses T2, Amine oxidase [flavin-containing] A (Homo sapiens, UniProt P21397).
T2 sequence (P21397 whole entry): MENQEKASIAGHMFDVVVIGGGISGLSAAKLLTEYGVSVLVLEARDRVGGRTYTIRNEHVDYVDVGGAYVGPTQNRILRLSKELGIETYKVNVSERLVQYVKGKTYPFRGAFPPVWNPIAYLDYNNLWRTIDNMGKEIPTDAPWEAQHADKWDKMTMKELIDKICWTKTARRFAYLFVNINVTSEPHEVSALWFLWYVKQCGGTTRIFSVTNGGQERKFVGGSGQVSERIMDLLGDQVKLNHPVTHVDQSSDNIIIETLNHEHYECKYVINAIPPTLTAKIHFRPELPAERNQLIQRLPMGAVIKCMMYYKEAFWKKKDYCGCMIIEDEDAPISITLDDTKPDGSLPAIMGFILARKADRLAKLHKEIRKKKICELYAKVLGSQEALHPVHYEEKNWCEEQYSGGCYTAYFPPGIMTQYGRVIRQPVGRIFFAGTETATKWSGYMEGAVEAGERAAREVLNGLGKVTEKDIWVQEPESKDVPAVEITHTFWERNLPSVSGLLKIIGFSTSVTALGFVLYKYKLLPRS
Briefly: In vitro binding affinity towards Monoamine Oxidase A in human.

Data set [5] concerns the target T1, Amine oxidase [flavin-containing] A. Briefly: In vivo effective dose against Monoamine Oxidase A in rat brain. It is filed as functional, organism-based.
Data set [6] shares this target. Briefly: The compound was tested ex vivo for percentage inhibition of Monoamine Oxidase A in rat brain at 20 mg/Kg. The class given is functional, tissue-based.
Data set [7] has the same target. Description: The compound was tested ex vivo for percentage inhibition of Monoamine Oxidase A in rat brain at 20 mg/kg; NS=No significant inhibition. The class given is functional, organism-based. Details: dose 20 mg/kg; call rule not given here.
Data set [8] shares this target. Description: The compound was tested ex vivo for percentage inhibition of Monoamine Oxidase A in rat brain at 30 mg/kg. Further details: dose 30 mg/kg. It is filed as functional, organism-based.

Each structure is given as a SMILES string. pIC50, pKi: −log10 of the molar value.

Consider `CCc1cccc2c1S(=O)(=O)c1ccccc1O2`, for which the pKi in data set [1] and in data set [4] was 8.00 each time. Moreover, the negative-log IC50 (pIC50) – broadly, the negative decadic logarithm of the IC50, by convention in mol/L – in data set [2] is 7.46. Further, the ED50 (in general, the dose at which the effect has come halfway, by size or by number of responders) is 20 mg/kg in data set [3] and 8 mg/kg in data set [5].

In data set [2], `O=S1(=O)c2ccccc2Oc2cccc(CCO)c21` showed a pIC50 of 7.70. In addition, in data set [6], the inhibition (usually the change of the read-out against control, counted positive when it falls) at 20 mg/kg was 55%.

In turn, `O=C(O)Cc1cccc2c1S(=O)(=O)c1ccccc1O2` showed a pIC50 in data set [2] of 4.52. The Inhibition result in data set [7] is reported as “Not Active”.

`C=Cc1cccc2c1S(=O)(=O)c1ccccc1O2` showed a pIC50 in data set [2] of 7.40. The same compound came in with an ED50 in data set [3] of 20 mg/kg.

In data set [2], `CC(O)c1cccc2c1S(=O)(=O)c1ccccc1O2` (configuration not stated) gave a pIC50 of 6.40. The ED50 in data set [3] was 30 mg/kg.

Regarding `O=S1(=O)c2ccccc2Oc2cccc(C(O)CO)c21` (configuration not stated), in data set [2], the pIC50 is 5.92. This compound also returned an ED50 in data set [3] of 20 mg/kg.

As for `CC(=O)c1cccc2c1S(=O)(=O)c1ccccc1O2`, in data set [8], the inhibition at 30 mg/kg was 70%. The pIC50 in data set [2] is 5.70.
